Screening data: PubChem BioAssay, Broad Institute
Only some compounds are listed: those with a hit (about 2.5% of all), similar ones and a draw of the others.
E-sel inducer – E-selectin induction in HUVECs, primary screen, imaging, HUVEC, immunofluorescence imaging, single point; P16581; activation, % at 7.58 µM; normalized: neutral wells 0, TNF-alpha wells 100; AID 686992, 2013; hit rate 0.37% among 260,000;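 active means mean E-selectin-positive cell signal at least 10% of the positive control, reached in at least 60% of replicates, without over 20% cell loss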
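assay system = HUVEC, human umbilical vein endothelial cells | input = 3,000 HUVEC seeded per well | medium = EGM-2 growth medium on 0.1% gelatin-coated wells | dosing = one compound dose added by pin transfer | signal = immunofluorescence imaging | read-out basis = % PE-positive cells | control set = TNF-alpha, DMSO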
SIRT5 block – SIRT5 desuccinylase inhibitors, primary screen, biochemical, fluorescence imaging, single point, set 5. NAD-dependent protein deacylase sirtuin-5, mitochondrial (Homo sapiens), Q9NXA8. Purified SirT5, succinyl-peptide AMC, trypsin-coupled fluorescence. inhibition, % at 15 µM. hit rate 1.1% among 330,000. AID 652115, 2013; in the data active means inhibition above about 15%
Target sequence (Q9NXA8 whole entry, looked up): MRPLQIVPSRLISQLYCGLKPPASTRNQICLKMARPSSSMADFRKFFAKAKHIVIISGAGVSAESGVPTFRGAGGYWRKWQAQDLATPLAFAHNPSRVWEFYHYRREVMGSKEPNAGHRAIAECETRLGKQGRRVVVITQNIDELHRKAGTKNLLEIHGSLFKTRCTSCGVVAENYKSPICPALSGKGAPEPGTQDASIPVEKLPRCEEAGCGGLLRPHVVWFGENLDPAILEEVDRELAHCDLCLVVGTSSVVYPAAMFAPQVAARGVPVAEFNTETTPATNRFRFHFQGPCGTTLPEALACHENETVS
FGF22 binding – binders of human FGF22 protein, primary screen, FGF22 synaptogenesis inhibitor project, biophysical, thermal shift, single point; activity (Tm shift, normalised), % at 9.99 µM; recombinant FGF22 thermal shift, SYPRO orange fluorescence; percent of sucrose octasulfate shift, DMSO zero; AID 651658, 2012; Fibroblast growth factor 22 (Homo sapiens), Q9HCT0; hit rate 1.5% among 340,000;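 active means mean Tm shift, scaled 0 neutral to 100 positive control, at about 1.3% or above, every replicate too, limit read from the data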
Target sequence (Q9HCT0 whole entry, looked up): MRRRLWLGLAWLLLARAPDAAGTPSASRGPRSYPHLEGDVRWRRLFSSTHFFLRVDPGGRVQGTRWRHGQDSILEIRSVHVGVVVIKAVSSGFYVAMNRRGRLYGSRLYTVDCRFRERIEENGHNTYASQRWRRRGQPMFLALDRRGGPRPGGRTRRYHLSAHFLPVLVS
S100A4 inh HTS – inhibitors of S100A4-myosin IIA peptide binding, primary screen, biochemical, fluorescence polarization, TAMRA-MyoIIA peptide. Protein S100-A4 (Homo sapiens), P26447. inhibition, % at 10.7 µM. hit rate 0.14% among 360,000. AID 652163, 2013;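 active means mean inhibition of at least 70% across replicates, with every replicate also reaching that level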
Target sequence (P26447 whole entry, looked up): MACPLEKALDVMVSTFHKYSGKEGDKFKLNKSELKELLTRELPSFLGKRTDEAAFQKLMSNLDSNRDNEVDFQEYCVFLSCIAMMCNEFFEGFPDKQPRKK
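Material: human S100A4 monomer with TAMRA-labelled myosin IIA peptide; buffer or medium: HEPES pH 7.2 with CaCl2, KCl, NaCl, DTT, Triton; compound dosing: one concentration per compound; schedule: 5 min incubation before reading; benchmarks: neutral control DMSO, positive control TFP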
miR122 inh – miR-122 Renilla sensor signal increase in Huh7, primary screen, miR-122 inhibitor project, cell-based, single point, plate reader. Huh7 miR-122 Renilla luciferase sensor, 48 h; neutral wells = 0, positive control = 100. activation (reporter increase), % at 12.5 µM. hit rate 0.3% among 340,000. AID 602342, 2012;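 active means mean replicate activation score at least 90 and every replicate individually at or above 90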;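 further: higher luciferase means less miR-122 activity so hits act as miR-122 inhibitors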
* = called active by the depositor; . = no result shown; ! = not confirmed by another sample; [ ] = dose if it differs, or a comment.

SMILES | E-sel inducer | SIRT5 block | FGF22 binding | S100A4 inh HTS | miR122 inh
CO[C@@H]1CN(C)C(=O)c2ccc(NC(=O)c3ccc4c(c3)OCO4)cc2OC[C@@H](C)N(Cc2ccc3c(c2)OCO3)C[C@H]1C | 0 | 0 | 0 | 80* | .
CC[C@]12c3[nH]c4ccc(Cl)cc4c3CCN1C(=O)[C@@H](CC(=O)NCCC1=CCCCC1)C[C@@H]2C(=O)N1CCN(C(=O)C2CC2)CC1 | 0 | 18* | 0 | -1 | -1
C=CCc1cccc2cc(C(=O)Nc3ccccc3C(=O)O)c(=O)oc12 | . | -1 | 43* | -1 | -7
CN(c1cccc(NC(=O)CN(c2cccc(F)c2)S(C)(=O)=O)c1)S(C)(=O)=O | . | 1 | 43* | 1 | -1
COc1ccc(S(=O)(=O)N(C)C[C@H]2Oc3ccc(NS(=O)(=O)c4ccccc4)cc3C(=O)N([C@@H](C)CO)C[C@H]2C)cc1 | 1 | . | 0 | . | 8[16.7 µM]
O=C(C[C@H]1CC[C@@H](NC(=O)c2ccncc2)[C@H](CO)O1)NCC1CC1 | 0 | -2 | 0 | -6 | .
Cc1ccc(-c2noc(CN3CCC(C(N)=O)CC3)n2)cc1 | . | . | . | . | 7
Cc1noc(C)c1NC(=O)N(C)C[C@@H]1OCCCC[C@@H](C)Oc2ccc(NS(=O)(=O)c3ccc(F)cc3)cc2C(=O)N([C@@H](C)CO)C[C@H]1C | 0 | 9 | 0 | 3 | 12[16.7 µM]
OCCCNCc1ccc(Cl)cc1Cl | . | 1 | 0 | -3 | 0
COc1ccccc1NC(=O)C1=C(C)NC(=O)NC1c1ccccc1[N+](=O)[O-] (stereo not given) | 1 | 2 | 43* | -1 | .
COc1ccc2c3c([nH]c2c1)[C@@H](CO)N(C(=O)Nc1ccc(F)cc1)CC31CCN(S(=O)(=O)c2cccs2)CC1 | 0 | 7 | 0 | -9 | .
C[C@H]1CN([C@@H](C)CO)S(=O)(=O)c2ccc(C3=CCCC3)cc2O[C@H]1CN(C)C | 0 | 1 | 0 | 4 | -4[16.7 µM]
CCOc1cc(C(=O)OC(C)C(=O)Nc2ncc(Cl)cc2Cl)ccc1OCC(=O)N1CCOCC1 (stereo not given) | . | -2 | 44* | 0 | .
CN=c1scc(-c2cccs2)n1/N=C/c1ccccc1O | . | 2 | 1 | 3 | .
COCCn1c(C)cc(C(=O)COC(=O)c2cc3c(s2)CCC3)c1C | . | . | . | . | 315*
CCOC(=O)CNC(=O)N1CCCC(C(=O)c2ccc3c(c2)OCO3)C1 (stereo not given) | 0 | 3 | 43* | 2 | .
COc1ccc2c3c(n(C)c2c1)[C@@H](CO)NCC31CCN(C(=O)c2cccc(F)c2)CC1 | 0 | . | 0 | 48 | .
CCOc1ccc(Cl)cc1CNCCCSc1ncccn1 | . | 7 | 0 | 1 | -3
COc1cc2c(c(OC)c1OC)-c1ccc(N(C)CC(OC)OC)c(=O)cc1[C@@H](NC(C)=O)CC2 | 0 | -3 | 0 | -16 | .
CO[C@@H]1CN(C)C(=O)c2ccc(NC(=O)Nc3ccccc3)cc2OC[C@@H](C)N(C(=O)CC2CC2)C[C@@H]1C | 0 | 4 | 0 | 2 | -1[16.7 µM]
CC(C)C[C@H]1COCn2nncc2CC[C@H](Cc2ccccc2)C(=O)N1 | 0 | 5 | 0 | 1 | .
COc1ccc(NC(=O)COC(=O)/C=C/c2ccccc2[N+](=O)[O-])cc1 | . | . | . | . | 9
C[C@H]1CN([C@@H](C)CO)C(=O)Cc2cc(NS(C)(=O)=O)ccc2O[C@H]1CN(C)C(=O)NC1CCCCC1 | 2 | -3 | 0 | -1 | -5[16.7 µM]
CC(=O)N(C)C[C@@H]1Oc2cc(-c3cccc(C#N)c3)ccc2S(=O)(=O)N([C@H](C)CO)C[C@@H]1C | 0 | 9 | 0 | -1 | 0[16.7 µM]
CCOC(=O)Cc1cc(=O)n2[nH]c(-c3ccccc3)c(-c3ccccc3)c2n1 | . | -2 | 43* | -23 | 1
SMILES | E-sel inducer | SIRT5 block | FGF22 binding | S100A4 inh HTS | miR122 inh
COc1ccc(NC(=O)N(C)C[C@@H]2OCCCC[C@H](C)Oc3ccc(NC(=O)Nc4c(C)noc4C)cc3C(=O)N([C@H](C)CO)C[C@@H]2C)cc1 | 0 | -6 | 0 | -45 | -2[16.7 µM]
Nn1c(SCC(=O)Nc2nccs2)nnc1C1CC1 | 1 | 1 | 2.3* | -7 | .
N#CC12COC3(CCCCC3C1(C#N)C#N)OC2=N (stereo not given) | 5 | 2 | 0 | 79* | .
COC(=O)c1ccccc1S(=O)(=O)N1CCn2cccc2C1C (stereo not given) | 0 | 0 | 43* | 2 | -9
CN1c2ccc(-c3ccccc3)cc2[C@@H]2[C@@H](CCN2C(=O)c2ccc3c(c2)OCO3)[C@@H]1CO | 1 | 11 | -1 | -18 | 12[16.7 µM]
COc1ccc(C)cc1NC(=S)NNC(=O)c1c(Br)cnn1C | . | 1 | 44* | -3 | 4
O=C(Nc1ccccc1N1CCOCC1)c1cccc(S(=O)(=O)Nc2ccccc2F)c1 | . | -3 | 0 | -8 | .
COc1ccc(C2(CNS(=O)(=O)c3ccc(C)cc3)CCOCC2)cc1 | . | -13 | 0 | -2 | -7
CC1=C(C(=O)Nc2cccc([N+](=O)[O-])c2)C2(CCC(C)CC2)OC1=O (stereo not given) | . | -2 | 44* | -6 | .
NC(=S)NNC(=O)C12CC3CC(CC(C3)C1)C2 | 55* | -2 | 0 | -1 | 17
COc1ccc(S(=O)(=O)Nc2ccc3c(c2)C(=O)N([C@H](C)CO)C[C@@H](C)[C@@H](CN(C)Cc2ccncc2)OCCCC[C@@H](C)O3)cc1 | 0 | 1 | 0 | 3 | 3[16.7 µM]
CCCCCCCCCCCCCCCC[n+]1cccc(C(=O)N(CC)CC)c1 | 2 | -4 | 0 | -3 | .
C[C@@H]1CN([C@H](C)CO)C(=O)c2cc(N(C)C)ccc2O[C@H]1CN(C)C | . | -3 | 0 | -2 | -2[16.7 µM]
O=C(NNc1ccccc1)C(CCO)C(=O)NNc1ccccc1 | . | 112* | 0 | -2 | -1
O=C(O)c1cccc(-c2ccc(/C=c3/sc4nc5ccccc5n4c3=O)o2)c1 | . | 30* | 0 | -8 | -7
CCCCCCN1C[C@@H](n2cc(C3CC3)nn2)[C@H](O)C[C@@H]1c1ccc(OC)cc1 | 0 | 23* | 0 | -3 | -4
COc1ccc(S(=O)(=O)Nc2ccc3c(c2)C(=O)N([C@H](C)CO)C[C@@H](C)[C@H](CN(C)Cc2ccc(C(F)(F)F)cc2)OCCCC[C@H](C)O3)cc1 | 0 | 15* | 0 | 19 | -16[16.7 µM]
CSc1nc2c([nH]1)c(=S)n(C)c(=O)n2C | 0 | . | 43* | 1 | -1
C[C@H](CO)N1C[C@H](C)[C@H](CN(C)C(=O)Nc2ccc(F)cc2)Oc2c(NC(=O)Nc3ccc(F)cc3)cccc2C1=O | 1 | 1 | 0 | -31 | 0[16.7 µM]
CC(C)NC(=O)C12CC3CC(C1)CC(C(=O)NC(C)C)(C3)C2 | . | -3 | 44* | -8 | -2
C/C(=N/NC(=O)CNC(=O)Cc1ccccc1)c1ccc(Cl)cc1 | 0 | -5 | 0 | -1 | -1
